Reference: ChEMBL document CHEMBL1177701, “Synthesis, biological evaluation, and structure-activity relationships of dithiolethiones as inducers of cytoprotective phase 2 enzymes” (J Med Chem, 2010)

Legend:
Format in all cases: functional
[1] = system: Rattus norvegicus; assay: Ex vivo induction of NQO1 in Sprague-Dawley rat bladder at 7.5 umol/kg/day, po for 10 days measured on day 11 relative to control
Outline: (§1)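 Female Sprague-Dawley rats, 6 per group, gavaged with compound at 7.5 µmol/kg/day or soya oil for 10 days and killed on day 11. Bladder homogenized in ice-cold 0.2% Triton X-100 and cleared by centrifugation. NQO1 activity measured by the Ernster method, GST by the Habig method. Reported as treated/control mean ± SEM, ANOVA with Student-Newman-Keuls test.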

[2] = system: Rattus norvegicus; assay: Ex vivo induction of GST in Sprague-Dawley rat bladder at 7.5 umol/kg/day, po for 10 days measured on day 11 relative to control; outline: as §1
[3] = system: Rattus norvegicus; assay: Ex vivo induction of NQO1 in Sprague-Dawley rat liver at 7.5 umol/kg/day, po for 10 days measured on day 11 relative to control
Outline: (§2)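 Organs taken from the same rats used for the bladder study: female Sprague-Dawley, compound at 7.5 µmol/kg/day by gavage or soya oil for 10 days, killed on day 11. GI contents rinsed out under cold water and tissues stored at −80°C. Homogenized in 0.2% Triton X-100 and centrifuged. Supernatant NQO1 activity measured by the Ernster method, expressed as treated/control.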

[4] = system: Rattus norvegicus; assay: Ex vivo induction of NQO1 in Sprague-Dawley rat kidney at 7.5 umol/kg/day, po for 10 days measured on day 11 relative to control; outline: as §2
[5] = system: Rattus norvegicus; assay: Ex vivo induction of NQO1 in Sprague-Dawley rat lung at 7.5 umol/kg/day, po for 10 days measured on day 11 relative to control; outline: as §2
[6] = system: Rattus norvegicus; assay: Ex vivo induction of NQO1 in Sprague-Dawley rat duodenum at 7.5 umol/kg/day, po for 10 days measured on day 11 relative to control; outline: as §2
[7] = system: Rattus norvegicus; assay: Ex vivo induction of NQO1 in Sprague-Dawley rat jejunum at 7.5 umol/kg/day, po for 10 days measured on day 11 relative to control; outline: as §2
[8] = system: Rattus norvegicus; assay: Ex vivo induction of NQO1 in Sprague-Dawley rat ileum at 7.5 umol/kg/day, po for 10 days measured on day 11 relative to control; outline: as §2
[9] = system: Rattus norvegicus; assay: Ex vivo induction of NQO1 in Sprague-Dawley rat colon at 7.5 umol/kg/day, po for 10 days measured on day 11 relative to control; outline: as §2
[10] = system: Rattus norvegicus; assay: Ex vivo induction of NQO1 in Sprague-Dawley rat stomach at 7.5 umol/kg/day, po for 10 days measured on day 11 relative to control; outline: as §2

SMILES: Cc1cc(=S)ss1
- fold change (FC) [1]: 1.23
- fold change (FC) [2]: 1.08

SMILES: CCOC(=O)c1cc(=S)ss1
- fold change (FC) [1]: 1.13
- fold change (FC) [2]: 1.09

SMILES: Cc1ssc(=S)c1C(=O)O
- fold change (FC) [1]: 1.1
- fold change (FC) [2]: 0.99

SMILES: CC1Cc2ssc(=S)c2C1 (stereo not drawn)
- fold change (FC) [1]: 1.81
- fold change (FC) [2]: 1.31

SMILES: CCOC(=O)c1c(N)ssc1=S
- fold change (FC) [1]: 2.03
- fold change (FC) [2]: 1.25

SMILES: S=c1ssc2c1CCCC2
- fold change (FC) [1]: 1.46
- fold change (FC) [2]: 1.05

SMILES: COC(=O)c1c(C)ssc1=S
- fold change (FC) [1]: 1.24
- fold change (FC) [2]: 1.24

SMILES: S=c1ssc2c1CCC2
- fold change (FC) [3]: 1.26
- fold change (FC) [4]: 1.87
- fold change (FC) [5]: 1.26
- fold change (FC) [6]: 2.82
- fold change (FC) [7]: 1.44
- fold change (FC) [8]: 1.36
- fold change (FC) [9]: 1.28
- fold change (FC) [1]: 3.14
- fold change (FC) [2]: 1.68
- fold change (FC) [10]: 3.55

SMILES: S=c1ccss1 [DITHIOLETHIONE]
- fold change (FC) [3]: 1.3
- fold change (FC) [4]: 1.82
- fold change (FC) [5]: 1.37
- fold change (FC) [6]: 5.6
- fold change (FC) [7]: 2.31
- fold change (FC) [8]: 1.76
- fold change (FC) [9]: 1.81
- fold change (FC) [1]: 2.78
- fold change (FC) [2]: 1.7
- fold change (FC) [10]: 5.31

SMILES: CCOC(=O)c1cssc1=S
- fold change (FC) [3]: 1.04
- fold change (FC) [4]: 1.47
- fold change (FC) [5]: 1.21
- fold change (FC) [6]: 1.21
- fold change (FC) [7]: 1.04
- fold change (FC) [8]: 1.11
- fold change (FC) [9]: 0.98
- fold change (FC) [1]: 4.82
- fold change (FC) [2]: 2.76
- fold change (FC) [10]: 2.15

SMILES: Cc1cssc1=S
- fold change (FC) [1]: 1.83
- fold change (FC) [2]: 1.23

SMILES: O=c1ccss1
- fold change (FC) [1]: 1.26
- fold change (FC) [2]: 1.01
